Results from ChEMBL document CHEMBL3576840, “Helical Antimicrobial Sulfono-γ-AApeptides” (J Med Chem, 2015).
In brackets after ≈: the same amount, converted by molar mass. Residues, ends and D or L forms follow the SMILES beside them.

Tests used:
[1] = system: Pseudomonas aeruginosa; test: Antimicrobial activity against Pseudomonas aeruginosa ATCC 27853 after 16 hrs; format: functional; details: ATCC 27853, 16 h
Summary of the method: (§1)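 Broth microdilution: overnight cultures were reinoculated at 1:100, grown to mid-log phase, and diluted to 1 × 10^6 CFU/mL. Cells were mixed 1:1 with serial dilutions […] and incubated 16 h at 37 °C, then read at 600 nm. MIC is the lowest concentration with no growth. Repeated multiple times, in duplicate.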

[2] = system: Enterococcus faecalis; test: Antimicrobial activity against Enterococcus faecalis ATCC 700802 after 16 hrs; format: functional; details: ATCC 700802, 16 h; summary of the method: as §1
[3] = system: Staphylococcus epidermidis; test: Antimicrobial activity against methicillin-resistant Staphylococcus epidermidis RP62A after 16 hrs; format: functional
[4] = system: Staphylococcus aureus; test: Antimicrobial activity against methicillin-resistant Staphylococcus aureus ATCC 33592 after 16 hrs; format: functional; details: ATCC 33592, 16 h
[5] = system: Escherichia; test: Antimicrobial activity against Escherichia ATCC 25922 after 16 hrs; format: functional; details: ATCC 25922, 16 h; summary of the method: as §1
[6] = Induction of hemolysis in human RBCs incubated for 1 hr; format: cell-based, Erythrocyte; details: red blood cells
Summary of the method: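 Fresh K2EDTA human RBCs were washed in PBS until the supernatant was clear and diluted to a 5% v/v suspension. This was mixed with equal volumes of compound dilutions for 1 h at 37 °C, centrifuged, and supernatant absorbance read at 360 nm. Hemolysis was normalized between PBS (0%) and 2% Triton X-100 (100%) controls. At least three repeats, in duplicate.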

CC(=O)N[C@@H](CC(C)C)CN(CC(=O)N[C@@H](CC(C)C)CN(CC(=O)N[C@@H](CC(C)C)CN(CC(=O)N[C@@H](CC(C)C)CN(CC(=O)N[C@@H](CC(C)C)CN(CC(=O)N[C@@H](CC(C)C)CN(CC(=O)N[C@@H](CC(C)C)CN(CC(=O)N[C@@H](CC(C)C)CN(CC(N)=O)S(=O)(=O)CCN)S(=O)(=O)CCN)S(=O)(=O)CCN)S(=O)(=O)CCN)S(=O)(=O)CCN)S(=O)(=O)CCN)S(=O)(=O)CCN)S(=O)(=O)CCN
MIC [1]: > 50 µg/mL
MIC [2]: > 50 µg/mL
MIC [3]: > 50 µg/mL
MIC [4]: > 50 µg/mL
MIC [5]: > 50 µg/mL

CC(C)C[C@H](N)CN(CC(=O)N[C@@H](CC(C)C)CN(CC(=O)N[C@@H](CC(C)C)CN(CC(=O)N[C@@H](CCCCN)CN(CC(=O)N[C@@H](CC(C)C)CN(CC(=O)N[C@@H](CC(C)C)CN(CC(=O)N[C@@H](CC(C)C)CN(CC(=O)N[C@@H](CCCCN)CN(CC(N)=O)S(=O)(=O)CCN)S(=O)(=O)CC(C)C)S(=O)(=O)CCN)S(=O)(=O)CC(C)C)S(=O)(=O)CCN)S(=O)(=O)CC(C)C)S(=O)(=O)CCN)S(=O)(=O)CC(C)C
HC50 at 1 h [6]: > 250 µg/mL
MIC [1]: 50 µg/mL (≈ 22.7 µM)
MIC [2]: > 50 µg/mL
MIC [3]: 12 µg/mL (≈ 5.44 µM)
MIC [4]: > 50 µg/mL
MIC [5]: 12 µg/mL (≈ 5.44 µM)

NCCCC[C@H](N)CN(CC(=O)N[C@@H](Cc1ccccc1)CN(CC(=O)N[C@@H](Cc1ccccc1)CN(CC(=O)N[C@@H](Cc1ccccc1)CN(CC(=O)N[C@@H](CCCCN)CN(CC(N)=O)S(=O)(=O)CCN)S(=O)(=O)Cc1ccccc1)S(=O)(=O)CCN)S(=O)(=O)Cc1ccccc1)S(=O)(=O)CCN
HC50 at 1 h [6]: > 250 µg/mL
MIC [1]: > 50 µg/mL
MIC [2]: > 50 µg/mL
MIC [3]: 20 µg/mL (≈ 12.8 µM)
MIC [4]: > 50 µg/mL
MIC [5]: 25 µg/mL (≈ 16 µM)

NCCCC[C@@H](CN(CC(N)=O)S(=O)(=O)CCN)NC(=O)CN(C[C@H](Cc1ccccc1)NC(=O)CN(C[C@H](Cc1ccccc1)NC(=O)CN(C[C@H](Cc1ccccc1)NC(=O)CN(C[C@H](CCCCN)NC(=O)CN(C[C@H](Cc1ccccc1)NC(=O)CN(C[C@@H](N)Cc1ccccc1)S(=O)(=O)CCN)S(=O)(=O)Cc1ccccc1)S(=O)(=O)CCN)S(=O)(=O)Cc1ccccc1)S(=O)(=O)CCN)S(=O)(=O)Cc1ccccc1
HC50 at 1 h [6]: > 250 µg/mL
MIC [1]: 12 µg/mL (≈ 5.45 µM)
MIC [2]: > 50 µg/mL
MIC [3]: 3 µg/mL (≈ 1.36 µM)
MIC [4]: 3 µg/mL (≈ 1.36 µM)
MIC [5]: 12 µg/mL (≈ 5.45 µM)

CC[C@H](C)[C@H](NC(=O)CN)C(=O)NCC(=O)N[C@@H](CCCCN)C(=O)N[C@@H](Cc1ccccc1)C(=O)N[C@@H](CC(C)C)C(=O)N[C@@H](CCCCN)C(=O)N[C@@H](CCCCN)C(=O)N[C@@H](C)C(=O)N[C@@H](CCCCN)C(=O)N[C@@H](CCCCN)C(=O)N[C@@H](Cc1ccccc1)C(=O)NCC(=O)N[C@@H](CCCCN)C(=O)N[C@@H](C)C(=O)N[C@@H](Cc1ccccc1)C(=O)N[C@H](C(=O)N[C@@H](CCCCN)C(=O)N[C@H](C(=O)N[C@@H](CC(C)C)C(=O)N[C@@H](CCCCN)C(=O)N[C@@H](CCCCN)C(N)=O)[C@@H](C)CC)C(C)C [PEXIGANAN] (H-GIGKFLKKAKKFGKAFVKILKK-NH2)
MIC [1]: 16 µg/mL (≈ 6.46 µM)
MIC [2]: 32 µg/mL (≈ 12.9 µM)
MIC [3]: 8 µg/mL (≈ 3.23 µM)
MIC [4]: 16 µg/mL (≈ 6.46 µM)
MIC [5]: 8 µg/mL (≈ 3.23 µM)

NCCCC[C@@H](CN(CC(N)=O)S(=O)(=O)CCN)NC(=O)CN(C[C@@H](N)Cc1ccccc1)S(=O)(=O)Cc1ccccc1
MIC [1]: > 50 µg/mL
MIC [2]: > 50 µg/mL
MIC [3]: > 50 µg/mL
MIC [4]: > 50 µg/mL
MIC [5]: > 50 µg/mL

CC(=O)N[C@@H](CCCCN)CN(CC(=O)N[C@@H](CCCCN)CN(CC(=O)N[C@@H](CCCCN)CN(CC(=O)N[C@@H](CCCCN)CN(CC(=O)N[C@@H](CCCCN)CN(CC(=O)N[C@@H](CCCCN)CN(CC(=O)N[C@@H](CCCCN)CN(CC(=O)N[C@@H](CCCCN)CN(CC(N)=O)S(=O)(=O)Cc1ccccc1)S(=O)(=O)Cc1ccccc1)S(=O)(=O)Cc1ccccc1)S(=O)(=O)Cc1ccccc1)S(=O)(=O)Cc1ccccc1)S(=O)(=O)Cc1ccccc1)S(=O)(=O)Cc1ccccc1)S(=O)(=O)Cc1ccccc1
MIC [1]: > 50 µg/mL
MIC [2]: > 50 µg/mL
MIC [3]: > 50 µg/mL
MIC [4]: > 50 µg/mL
MIC [5]: > 50 µg/mL
